Screening results deposited in PubChem by The Scripps Research Institute Molecular Screening Center.
V1R ag counter: agonists of human V1a receptor, primary screen, counter-screen for OXTR agonist project, fluorescence, CHO-V1R cells; AID 2797, 2010; Fluo-8 calcium fluorescence, agonist mode; 0% DMSO, 100% 3 nM vasopressin; 320,000 compounds, 0.25% hits; activation, % at 3 µM;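 active means activation above the mean activation of all tested compounds plus 3 SD, per screening run, cut at about 20% in these data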;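 further: signal is peak over basal fluorescence ratio across a 100 second FLIPR read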
OXTR ag: human OXTR agonists, primary screen, fluorescence, CHO-OTR cells, Fluo-8 calcium. Oxytocin receptor (Homo sapiens), P30559. Fluo-8 calcium fluorescence; normalized: DMSO 0%, oxytocin 100%. activation, % at 3 µM. 320,000 compounds, 0.32% hits. AID 2435, 2010;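 active means activation above the mean of all tested compounds plus 3 SD, cutoff set per screening run, cut at about 20% in these data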;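 further: peak over basal fluorescence ratio from a 100 s FLIPR kinetic read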
Target sequence (P30559 whole entry, looked up): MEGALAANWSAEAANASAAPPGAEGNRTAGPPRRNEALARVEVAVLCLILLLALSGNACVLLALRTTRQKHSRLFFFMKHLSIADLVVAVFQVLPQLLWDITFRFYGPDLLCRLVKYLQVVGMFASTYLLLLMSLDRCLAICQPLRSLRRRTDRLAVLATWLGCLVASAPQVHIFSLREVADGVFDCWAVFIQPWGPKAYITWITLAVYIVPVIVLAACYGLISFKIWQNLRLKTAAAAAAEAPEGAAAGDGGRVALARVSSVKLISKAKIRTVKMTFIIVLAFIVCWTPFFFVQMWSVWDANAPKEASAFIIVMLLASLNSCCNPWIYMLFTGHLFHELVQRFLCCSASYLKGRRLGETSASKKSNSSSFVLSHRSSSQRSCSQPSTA
TAAR1 agonist: human TAAR1 agonists, primary screen, Fluo-8 calcium fluorescence, CHO RD-HGA16 cells | Trace amine-associated receptor 1 (Homo sapiens), Q96RJ0 | vehicle wells 0%, saturating PEA agonist 100% | activation, % at 3 µM | 360,000 compounds, 0.99% hits | AID 624467, 2012;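 active means activation above the mean activation of all test compounds in the run plus 3 SD, cut at about 38% in these data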
Target sequence (Q96RJ0 whole entry, looked up): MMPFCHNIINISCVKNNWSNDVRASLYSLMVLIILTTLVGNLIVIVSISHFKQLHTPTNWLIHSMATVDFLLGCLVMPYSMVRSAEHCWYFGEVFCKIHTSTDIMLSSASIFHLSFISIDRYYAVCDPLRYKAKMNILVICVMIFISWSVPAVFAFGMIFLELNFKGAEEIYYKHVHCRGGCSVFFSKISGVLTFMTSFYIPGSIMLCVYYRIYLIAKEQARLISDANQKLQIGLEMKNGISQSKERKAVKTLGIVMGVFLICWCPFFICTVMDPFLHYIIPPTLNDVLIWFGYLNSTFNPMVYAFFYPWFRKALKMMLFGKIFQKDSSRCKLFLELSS
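Signal – calcium-sensitive Fluo-8 signal, excitation 470-495, emission 515-575 nm · System – RD-HGA16 (CHO) cells co-expressing Gα16 and hTAAR1 · Incubation – 17-24 h seeding, 75 min 37 °C dye, 30 min RT · Compound dosing – 3 µM single concentration · Repeats – no replicates (n 1)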
TAAR1 antagonist: human TAAR1 antagonists, primary screen, Fluo-8 calcium fluorescence, CHO RD-HGA16 cells; Trace amine-associated receptor 1 (Homo sapiens), Q96RJ0; inhibition, % at 3 µM; 360,000 compounds, 1.5% hits; antagonist;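 active means inhibition above a per-plate cutoff, the mean inhibition of test compounds on that plate plus 3 SD, cut at about 49% in these data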;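 further: 0% = DMSO plus EC80 beta-PEA response and 100% = DMSO alone without agonist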
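Test system: CHO RD-HGA16 cells bearing hTAAR1 | Reagent: β-PEA, EC80 | Compound dosing: 3 µM, single point | Schedule: Dye loading 75 min at 37 °C, then 30 min room temperature | Signal: Calcium fluorescence with Fluo-8 | Evaluation: Percent inhibition of PEA-evoked calcium signal, max/basal emission ratio | Control set: DMSO-only wells and EC80 β-PEA-stimulated wells | Repeats: Singlicate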
OXTR potentiator: human OXTR potentiators, primary screen, fluorescence, CHO-OTR cells, Fluo-8 calcium | Oxytocin receptor (Homo sapiens), P30559 | Fluo-8 calcium fluorescence, potentiator mode; 0% = oxytocin EC15, 100% = EC100 | 320,000 compounds, 0.061% hits | activation, % at 3 µM;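 active means activation above that plate's cutoff, the mean activation of tested compounds plus 3 SD, cut at about 6.6% in these data, passing the limit was not always enough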;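 further: 100% uses oxytocin at 75 nM as the full agonist control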
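assay system = CHO-OTR cells, human receptor | schedule = compound 6 min at room temperature before oxytocin, 100 s read | detection = Fluo-8 intracellular calcium fluorescence, ex 470-495, em 515-575 nm | evaluation = normalized max/min fluorescence ratio, % activation | control set = EC15 oxytocin alone as 0%, 75 nM oxytocin (EC100) as 100%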
TAAR1 nonsel count: nonselective antagonists in TAAR1 counter-screen cells, counter-screen for hTAAR1 antagonist project, cell-based, fluorescence, calcium. AID 651780, 2012. 2,400 compounds, 77% hits. counterscreen cell line, antagonist mode. inhibition, % at 3 µM. shares compounds with TAAR1 antagonist; in the data active means inhibition above about 22%;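 further: CHO-Ga16 host cells stimulated with ATP at an EC80 level; 0% = agonist EC80 plus vehicle and 100% = vehicle without agonist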
TAAR1 ant conf: human TAAR1 antagonists, retest of hits, confirmation, cell-based, fluorescence; shares compounds with TAAR1 antagonist; TAAR1-expressing cells, fluorescence antagonist read-out; inhibition, % at 3 µM; 2,400 compounds, 40% hits; AID 651785, 2012; in the data active means inhibition above about 49%;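 further: CHO-Ga16 host cells challenged with agonist PEA near its EC80; 0% = agonist at EC80 plus vehicle and 100% = vehicle with no agonist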
Ga16 nonsel ag: calcium activation in Ga16-expressing cells, counter-screen for TAAR1 antagonist project, cell-based, fluorescence | shares compounds with TAAR1 antagonist | 2,400 compounds, 18% hits | activation, % at 3 µM | agonist counterscreen; in the data active means activation above about 12%;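 further: 0% = vehicle wells and 100% = saturating stimulus response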
TAAR1 ag count: TAAR1 activation by candidate antagonists – cell-based, fluorescence, counter-screen for TAAR1 antagonist project | shares compounds with TAAR1 antagonist | hTAAR1 cell line, agonist mode | activation, % at 3 µM | 2,400 compounds, 2% hits; in the data active means activation above about 37%;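 further: CHO cells stably expressing TAAR1 with calcium dye readout; 0% = DMSO vehicle and 100% = full agonist response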
Numbers without * were called inactive; x = no result shown. An excerpt weighted towards active compounds, which were near 2.3% of everything screened.

SMILES	V1R ag counter	OXTR ag	TAAR1 agonist	TAAR1 antagonist	OXTR potentiator	TAAR1 nonsel count	TAAR1 ant conf	Ga16 nonsel ag	TAAR1 ag count
O=C1CC(c2ccc(OCCCCCOc3ccc(C4CC(=O)NC4=O)cc3)cc2)C(=O)N1 (centres undefined)	4	3	20	64*	-1	40*	53*	14*	19
O=C(Nc1ccccc1F)c1coc(=O)c(Br)c1	0	0	5	-12	-2	x	x	x	x
Cc1ccc(C)c(N2CCN(C(=O)C3CCN(S(=O)(=O)c4c(C)noc4C)CC3)CC2)c1	8	7	2	-7	-8	x	x	x	x
Cc1cccc(NC(=O)c2cc(-c3ccccn3)nc3ccccc23)c1C	-1	-1	8	70*	-4	34*	56*	11	8
COc1ccc(C(NC(=O)C2CCN(Cc3ccc(Oc4ccccc4)cc3)CC2)c2ccccc2C)cn1 (centres undefined)	x	x	4	28	x	x	x	x	x
Cc1ccc(NC(=O)COC(=O)CN2C(=O)c3ccccc3C2=O)cc1	2	1	15	11	-3	x	x	x	x
CCOc1ccc2nc(NC(=O)CS(=O)(=O)c3ccc(C)cc3)sc2c1	-1	-1	6	55*	-3	20	38	2	3
COCC(=O)Nc1cc(C)cn(Cc2ccc(F)cc2)c1=O	0	-1	-1	-9	0	x	x	x	x
COc1ccc2nc(NC(=O)C3CCN(S(=O)(=O)c4cccc5nsnc45)CC3)sc2c1	8	10	22	61*	-8	34*	56*	11	11
COc1ccc(/C=N/Nc2nc(-c3cccc(S(=O)(=O)N4CCCC4)c3)cs2)cc1OC	-1	-1	1	-1	-10	x	x	x	x
Cc1ccc(-c2cc(C(=O)N3CCN(c4ccc(O)cc4)CC3)c3ccccc3n2)cc1	2	1	14	65*	-5	35*	43	10	8
CCOc1ccc(/C=C2\SC(=S)N(NS(=O)(=O)c3ccc(C)cc3)C2=O)cc1OC	1	-1	12	75*	-4	29*	51*	7	4
CC1CCc2nc3ccccc3c(C(=O)OCC(=O)N3CCc4ccccc43)c2C1 (centres undefined)	1	-2	1	26	-7	x	x	x	x
COc1cccc(NC(=O)CCC(=O)N2CC(C)Oc3ccc(C)cc32)c1 (centres undefined)	0	-1	4	-14	-8	x	x	x	x
COc1ccc(N(CC(=O)NCCSc2ccc(C)cc2)S(=O)(=O)c2ccccc2)c(OC)c1	3	3	9	68*	-14	22*	51*	9	11
COc1ccc(C(C)=O)cc1CSC(=S)N1CCSCC1	x	x	0	18	x	x	x	x	x
CC(=O)c1cccc(S(=O)(=O)N2CCC(C(=O)OC3CCOC3=O)CC2)c1 (centres undefined)	-1	0	8	-8	0	x	x	x	x
Cc1ccc(Cl)cc1NC(=O)N(C)CCOC(=O)Nc1cccc(Cl)c1	x	x	0	27	x	x	x	x	x
COc1ccc2[nH]c(=O)c(CN(CC3CCCO3)C(=O)Nc3ccc(F)cc3)cc2c1 (centres undefined)	x	x	24	81*	x	52*	66*	16*	12
C=CC[C@H](CC(=O)N(CCO)Cc1ccccc1)C(=O)N[C@H](COC(=O)[C@H](CC=C)CC(=O)OC(C)(C)C)Cc1ccccc1	1	0	11	58*	-6	24*	43	5	3
CCCCC(CC)CN1CN(CC(CC)CCCC)CC(C)(N)C1 (centres undefined)	x	x	13	-16	x	x	x	x	x
COc1ccc(-c2cc(C(=O)N3CCN(c4ncccn4)CC3)c3ccccc3n2)cc1	3	-2	35	52*	-4	29*	48	10	8
Cc1nnc(SCC(=O)Nc2nsc(-c3ccc(C(C)(C)C)cc3)n2)s1	4	-1	2	59*	-7	32*	39	7	4
Cc1ccccc1NC(=O)CCN1C(=O)CSC1=O	0	0	-2	106*	-20	-6	-6	3	5
CC(=O)NN1C(=O)/C(=C\c2ccc(O)cc2)SC1=S	5	8	19	21	-3	x	x	x	x
SMILES	V1R ag counter	OXTR ag	TAAR1 agonist	TAAR1 antagonist	OXTR potentiator	TAAR1 nonsel count	TAAR1 ant conf	Ga16 nonsel ag	TAAR1 ag count
CC(C)(C)c1ccc(CNc2ccc([N+](=O)[O-])cn2)cc1	0	-2	1	68*	-8	14	39	12*	16
COc1cccc(NC(=O)CCSc2ccc3ccccc3n2)c1	2	-1	-3	76*	-3	8	14	3	-1
O=C(NCC(=O)N(Cc1ccccc1)C(C(=O)NCC1CCCO1)c1ccccc1)c1ccco1 (centres undefined)	5	7	19	53*	-9	20	46	10	10
NC(=O)/C(=C/c1ccco1)C(N)=S	2	1	8	3	-3	x	x	x	x
COc1ccc(NS(=O)(=O)c2cccc(C(=O)OCC(=O)Nc3cc(C)on3)c2)cc1	11	4	6	-1	-22	x	x	x	x
COc1cc(/C=C2\CCC/C(=C\c3ccc(O)c(OC)c3)C2=O)ccc1O	1	3	14	53*	-19	35*	48	7	14
